# Experimental data pooled from the literature.
# Target: Serine/threonine-protein kinase haspin (HASPIN, Homo sapiens, UniProt Q8TF76)
# One construct used (Q8TF76 1-798): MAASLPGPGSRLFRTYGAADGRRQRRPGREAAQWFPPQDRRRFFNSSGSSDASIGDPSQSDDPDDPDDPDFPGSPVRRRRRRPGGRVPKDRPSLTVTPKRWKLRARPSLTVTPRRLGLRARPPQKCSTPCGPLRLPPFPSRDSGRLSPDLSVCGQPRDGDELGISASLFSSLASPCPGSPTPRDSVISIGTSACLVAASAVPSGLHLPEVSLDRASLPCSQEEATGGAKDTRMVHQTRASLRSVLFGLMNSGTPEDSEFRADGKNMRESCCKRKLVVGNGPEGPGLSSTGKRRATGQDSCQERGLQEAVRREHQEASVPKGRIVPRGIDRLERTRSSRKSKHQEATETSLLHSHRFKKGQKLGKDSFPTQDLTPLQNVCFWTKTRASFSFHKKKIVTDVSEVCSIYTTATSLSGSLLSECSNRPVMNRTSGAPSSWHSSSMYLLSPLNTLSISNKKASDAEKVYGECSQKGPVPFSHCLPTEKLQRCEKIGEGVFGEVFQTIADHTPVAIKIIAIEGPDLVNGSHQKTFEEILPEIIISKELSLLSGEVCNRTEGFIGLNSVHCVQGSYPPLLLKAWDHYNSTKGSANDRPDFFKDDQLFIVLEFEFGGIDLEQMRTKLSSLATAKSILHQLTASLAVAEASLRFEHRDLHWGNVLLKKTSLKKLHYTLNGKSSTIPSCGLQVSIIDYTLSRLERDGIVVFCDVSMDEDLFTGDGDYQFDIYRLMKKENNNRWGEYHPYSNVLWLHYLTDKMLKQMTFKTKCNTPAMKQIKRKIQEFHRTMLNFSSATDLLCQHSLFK
Compound,test,setting,remaining binding [%]
C=CC(=O)N1CCC(C(=O)NCC(=O)N2CCN(c3nc(-c4cnc(N)nc4C(F)F)nc(N4CCOCC4)n3)CC2)CC1,"binding, competition with immobilised ligand",1 µM,75
N[C@@H]1CCN(c2nccc(-c3cnn4ncccc34)n2)C1,binding,1 µM,2.5
CC(=O)N1CCC(c2ccc(C(=O)NC3=NCCN3)cc2C(F)(F)F)CC1,"cell-free assay, competition with immobilised ligand",1 µM,78
C[C@H]1CCN(c2nccc(-c3cnn4ncccc34)n2)C1,binding,1 µM,2.1
O=C(c1ccc(Nc2ncc(Cl)c(-c3ccc(Cl)s3)n2)cc1)N1CCC(N2CCCC2)CC1,"binding, competition with immobilised ligand",1 µM,39
O=C(Nc1c[nH]nc1C(=O)NC1CCNCC1)c1cc(F)cc(F)c1,"binding, competition with immobilised ligand",1 µM,96
COc1cnc(Nc2cccc(S(N)(=O)=O)c2)nc1N1CCN(c2ccccc2)C(=O)C1,"binding, competition with immobilised ligand",1 µM,89
CN(C)c1nccc(-c2cnc3ncccn23)n1,binding,1 µM,2.8
C[C@H](NC(=O)c1cnc2n1[C@](C)(Cc1ccc(C#N)cc1)C(=O)N2c1cc(Cl)c(F)c(Cl)c1)C(=O)NC1(c2ccccn2)CC1,"cell-free assay, competition with immobilised ligand",1 µM,100
CNC(=O)[C@@H]1CC[C@@H](n2c(-c3ccc4cnccc4c3)nc3ccc(C(=O)NCc4cccc(C(N)=O)c4)cc32)C1,"binding, competition with immobilised ligand",1 µM,99
FC(F)(F)Oc1cccc(-c2cnc3ccc(-c4ccncc4)nn23)c1,"binding, competition with immobilised ligand",5 µM,4.6
c1cnn2ncc(-c3ccnc(N4CCC45COC5)n3)c2c1,binding,1 µM,0.6
NS(=O)(=O)c1cc(NC(=O)Cc2ccccc2)ccc1Oc1cccc(Cl)c1,"cell-free assay, competition with immobilised ligand",1 µM,100
c1cncc(-c2cccc(Nc3nccc(NC4CCCCC4)n3)c2)c1,"binding, competition with immobilised ligand",10 µM,23
CN(C)c1nccc(-c2cnn3ncccc23)n1,binding,1 µM,1.5
C[C@H](c1ccnc(Nc2nc3ccc(-c4cc(N(C)C)ncn4)cc3[nH]2)c1)N1CCN(C(=O)CC(F)(F)F)CC1,"cell-free assay, competition with immobilised ligand",0.1 µM,100
O=C(NCCCN1CCOCC1)c1ccc(Nc2ncc(Cl)c(-c3ccc(Cl)s3)n2)cc1,"binding, competition with immobilised ligand",1 µM,51
CCS(=O)(=O)c1cc2cc(C[C@@](O)(CC(C)(C)c3ccc(F)cc3C(N)=O)C(F)(F)F)[nH]c2cn1,"cell-free assay, competition with immobilised ligand",1 µM,80
COc1ccnn2ncc(-c3ccnc(N(C)C)n3)c12,binding,1 µM,1.8
O=C(NCCCN1CCOCC1)c1ccc(Nc2nccc(-c3cc4ccccc4s3)n2)cc1,"binding, competition with immobilised ligand",1 µM,80
F[C@@H]1CCN(c2nccc(-c3cnn4ncccc34)n2)C1,binding,1 µM,15
COc1ccc2cc(OCC3(C(=O)O)CN(C(=O)c4ccc(F)cc4)C3)ccc2c1,"cell-free assay, competition with immobilised ligand",1 µM,100
